Measurements from ChEMBL document CHEMBL4610098, “Isolation and Synthesis of Veranamine, an Antidepressant Lead from the Marine Sponge Verongula rigida” (J Nat Prod, 2020).
Active and inactive are the calls of the source. The rule behind the calls is not given here.

Legend:
Mus musculus = test: Antidepressant activity in Swiss Webster (Harlan) mouse assessed as decrease in immobility time at 20 mg/kg, ip after 30 mins by forced swim test; format: functional, organism-based
Procedure, shortened: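 Mice housed five per cage on 12 h light/dark cycle, randomized (n = 6–10/group), given i.p. dose in saline, 10% ethanol or 10% ethanol/1% DMSO vehicle; desipramine 20 mg/kg as reference. Directly after 30 min locomotor session, each mouse placed in water-filled cylinder (8 cm depth, 25 °C), videotaped 6 min; immobility over final 4 min timed by three observers, averaged.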

[1] = target: Sigma non-opioid intracellular receptor 1 (Homo sapiens, UniProt Q99720); test: Binding affinity to sigma1 receptor (unknown origin)
[2] = target: Sodium-dependent dopamine transporter (Homo sapiens, UniProt Q01959); test: Binding affinity to DAT (unknown origin)
[3] = target: Kappa-type opioid receptor (Homo sapiens, UniProt P41145); test: Binding affinity to KOR (unknown origin)
D(1B) dopamine receptor = D(1B) dopamine receptor (Homo sapiens, UniProt P21918); test: Binding affinity to dopamine D5 receptor (unknown origin)
D(4) dopamine receptor = D(4) dopamine receptor (Homo sapiens, UniProt P21917); test: Binding affinity to dopamine D4 receptor (unknown origin)
[4] = target: 5-hydroxytryptamine receptor 1D (Homo sapiens, UniProt P28221); test: Binding affinity to 5HT1D receptor (unknown origin)
Histamine H3 receptor = Histamine H3 receptor (Homo sapiens, UniProt Q9Y5N1); test: Binding affinity to histamine H3 receptor (unknown origin)
[5] = target: Alpha-2B adrenergic receptor (Homo sapiens, UniProt P18089); test: Binding affinity to adrenoceptor alpha 2B (unknown origin)
D(3) dopamine receptor = D(3) dopamine receptor (Homo sapiens, UniProt P35462); test: Binding affinity to dopamine D3 receptor (unknown origin)
[6] = target: Sodium-dependent noradrenaline transporter (Homo sapiens, UniProt P23975); test: Binding affinity to NET (unknown origin)
[7] = target: 5-hydroxytryptamine receptor 2B (Homo sapiens, UniProt P41595); test: Binding affinity to 5HT2B receptor (unknown origin)
D(1A) dopamine receptor = D(1A) dopamine receptor (Homo sapiens, UniProt P21728); test: Binding affinity to dopamine D1 receptor (unknown origin)
Histamine H4 receptor = Histamine H4 receptor (Homo sapiens, UniProt Q9H3N8); test: Binding affinity to histamine H4 receptor (unknown origin)
Histamine H2 receptor = Histamine H2 receptor (Homo sapiens, UniProt P25021); test: Binding affinity to histamine H2 receptor (unknown origin)
[8] = target: T1, 5-hydroxytryptamine receptor 7 (Homo sapiens, UniProt P34969); test: Binding affinity to 5HT7 receptor (unknown origin)
[9] = target: Sigma intracellular receptor 2 (Homo sapiens, UniProt Q5BJF2); test: Binding affinity to sigma2 receptor (unknown origin)
[10] = target: Beta-1 adrenergic receptor (Homo sapiens, UniProt P08588); test: Binding affinity to beta1 adrenoceptor (unknown origin)
[11] = target: 5-hydroxytryptamine receptor 2A (Homo sapiens, UniProt P28223); test: Binding affinity to 5HT2A receptor (unknown origin)
[12] = target: 5-hydroxytryptamine receptor 1B (Homo sapiens, UniProt P28222); test: Binding affinity to 5HT1B receptor (unknown origin)
[13] = target: Alpha-1A adrenergic receptor (Homo sapiens, UniProt P35348); test: Binding affinity to adrenoceptor alpha 1A (unknown origin)
[14] = target: 5-hydroxytryptamine receptor 5A (Homo sapiens, UniProt P47898); test: Binding affinity to 5HT5A receptor (unknown origin)
[15] = target: Muscarinic acetylcholine receptor M2 (Homo sapiens, UniProt P08172); test: Binding affinity to muscarinic acetylcholine receptor M2 (unknown origin)
Histamine H1 receptor = Histamine H1 receptor (Homo sapiens, UniProt P35367); test: Binding affinity to histamine H1 receptor (unknown origin)
D(2) dopamine receptor = D(2) dopamine receptor (Homo sapiens, UniProt P14416); test: Binding affinity to dopamine D2 receptor (unknown origin)
[16] = target: Muscarinic acetylcholine receptor M1 (Homo sapiens, UniProt P11229); test: Binding affinity to muscarinic acetylcholine receptor M1 (unknown origin)
[17] = target: Alpha-2A adrenergic receptor (Homo sapiens, UniProt P08913); test: Binding affinity to adrenoceptor alpha 2A (unknown origin)
[18] = target: 5-hydroxytryptamine receptor 2C (Homo sapiens, UniProt P28335); test: Binding affinity to 5HT2C receptor (unknown origin)
[19] = Effect on locomotor activity in Swiss Webster (Harlan) mouse at 20 mg/kg, ip after 30 mins by automated activity monitoring system based assay; format: ADME, organism-based; details: in vivo, 0.5 h
Procedure, shortened: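 Mice in groups of five, 12 h light/dark, randomized (n = 6–10/group), dosed i.p. in saline, 10% ethanol or 10% ethanol/1% DMSO vehicle, desipramine 20 mg/kg reference. Each mouse put in Plexiglas enclosure right after injection; photobeam interruptions recorded for 30 min, with counts from the last 10 min quantified and analyzed.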

[20] = target: Alpha-1B adrenergic receptor (Homo sapiens, UniProt P35368); test: Binding affinity to adrenoceptor alpha 1B (unknown origin)
[21] = target: 5-hydroxytryptamine receptor 1A (Homo sapiens, UniProt P08908); test: Binding affinity to 5HT1A receptor (unknown origin)
Mu-type opioid receptor = Mu-type opioid receptor (Homo sapiens, UniProt P35372); test: Binding affinity to MOR (unknown origin)
[22] = target: 5-hydroxytryptamine receptor 6 (Homo sapiens, UniProt P50406); test: Binding affinity to 5HT6 receptor (unknown origin)
[23] = target: Muscarinic acetylcholine receptor M3 (Homo sapiens, UniProt P20309); test: Binding affinity to muscarinic acetylcholine receptor M3 (unknown origin)
[24] = target: Alpha-2C adrenergic receptor (Homo sapiens, UniProt P18825); test: Binding affinity to adrenoceptor alpha 2C (unknown origin)
[25] = target: Sodium-dependent serotonin transporter (Homo sapiens, UniProt P31645); test: Binding affinity to SERT (unknown origin)
[26] = target: Delta-type opioid receptor (Homo sapiens, UniProt P41143); test: Binding affinity to DOR (unknown origin)
[27] = target: 5-hydroxytryptamine receptor 1E (Homo sapiens, UniProt P28566); test: Binding affinity to 5HT1E receptor (unknown origin)
[28] = target: Muscarinic acetylcholine receptor M5 (Homo sapiens, UniProt P08912); test: Binding affinity to muscarinic acetylcholine receptor M5 (unknown origin)
[29] = target: T1, 5-hydroxytryptamine receptor 7; test: Binding affinity to 5HT7A receptor (unknown origin)
[30] = target: Muscarinic acetylcholine receptor M4 (Homo sapiens, UniProt P08173); test: Binding affinity to muscarinic acetylcholine receptor M4 (unknown origin)
[31] = target: 5-hydroxytryptamine receptor 3A (Homo sapiens, UniProt P46098); test: Binding affinity to 5HT3 receptor (unknown origin)

T1 sequence (P34969 whole entry): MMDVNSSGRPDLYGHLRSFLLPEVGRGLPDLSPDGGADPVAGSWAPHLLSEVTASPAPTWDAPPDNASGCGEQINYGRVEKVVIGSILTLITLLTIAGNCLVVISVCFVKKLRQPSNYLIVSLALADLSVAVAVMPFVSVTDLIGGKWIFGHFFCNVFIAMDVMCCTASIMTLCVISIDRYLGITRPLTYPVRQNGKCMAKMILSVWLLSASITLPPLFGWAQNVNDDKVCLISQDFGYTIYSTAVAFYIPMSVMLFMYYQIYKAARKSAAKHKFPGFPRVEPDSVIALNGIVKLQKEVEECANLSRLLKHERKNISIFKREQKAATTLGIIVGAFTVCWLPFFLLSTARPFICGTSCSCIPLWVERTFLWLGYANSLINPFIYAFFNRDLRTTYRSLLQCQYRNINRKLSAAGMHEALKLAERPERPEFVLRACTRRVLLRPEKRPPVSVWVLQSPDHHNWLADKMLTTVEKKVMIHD
Chain of D(1A) dopamine receptor (P21728 whole entry): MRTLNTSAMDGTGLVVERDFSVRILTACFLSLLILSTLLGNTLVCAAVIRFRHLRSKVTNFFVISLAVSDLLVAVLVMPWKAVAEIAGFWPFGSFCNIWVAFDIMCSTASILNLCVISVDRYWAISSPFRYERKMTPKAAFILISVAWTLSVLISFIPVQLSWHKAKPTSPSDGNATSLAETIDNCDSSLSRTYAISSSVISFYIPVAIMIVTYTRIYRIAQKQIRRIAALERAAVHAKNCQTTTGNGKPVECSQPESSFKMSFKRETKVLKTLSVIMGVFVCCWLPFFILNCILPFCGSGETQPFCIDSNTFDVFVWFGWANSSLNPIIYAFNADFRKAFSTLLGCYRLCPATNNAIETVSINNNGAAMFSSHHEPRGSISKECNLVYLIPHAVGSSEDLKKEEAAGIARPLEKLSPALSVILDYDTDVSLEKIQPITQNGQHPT
Chain of D(2) dopamine receptor (P14416 whole entry): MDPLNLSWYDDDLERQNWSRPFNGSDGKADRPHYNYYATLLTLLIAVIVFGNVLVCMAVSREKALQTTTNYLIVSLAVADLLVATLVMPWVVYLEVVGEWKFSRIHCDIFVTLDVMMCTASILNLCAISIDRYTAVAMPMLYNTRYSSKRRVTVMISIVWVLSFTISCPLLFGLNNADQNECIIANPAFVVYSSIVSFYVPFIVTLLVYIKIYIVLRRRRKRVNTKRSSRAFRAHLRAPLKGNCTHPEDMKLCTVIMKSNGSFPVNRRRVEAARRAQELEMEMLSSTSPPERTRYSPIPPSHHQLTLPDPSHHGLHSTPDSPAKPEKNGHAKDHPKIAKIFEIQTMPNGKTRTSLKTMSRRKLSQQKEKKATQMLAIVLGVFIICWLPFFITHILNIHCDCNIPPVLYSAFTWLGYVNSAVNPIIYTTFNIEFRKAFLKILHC
Chain of Delta-type opioid receptor (P41143 whole entry): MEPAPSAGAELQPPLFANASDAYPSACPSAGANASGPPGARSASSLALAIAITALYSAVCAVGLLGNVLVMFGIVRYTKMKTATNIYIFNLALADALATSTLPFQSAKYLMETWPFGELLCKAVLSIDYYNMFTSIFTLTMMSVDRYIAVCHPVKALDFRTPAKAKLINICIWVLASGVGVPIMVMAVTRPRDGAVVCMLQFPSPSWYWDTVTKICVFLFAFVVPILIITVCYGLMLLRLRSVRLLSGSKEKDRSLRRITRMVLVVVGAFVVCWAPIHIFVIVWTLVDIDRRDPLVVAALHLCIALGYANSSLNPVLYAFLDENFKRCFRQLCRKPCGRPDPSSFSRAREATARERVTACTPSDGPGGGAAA
Chain of 5-hydroxytryptamine receptor 1B (P28222 whole entry): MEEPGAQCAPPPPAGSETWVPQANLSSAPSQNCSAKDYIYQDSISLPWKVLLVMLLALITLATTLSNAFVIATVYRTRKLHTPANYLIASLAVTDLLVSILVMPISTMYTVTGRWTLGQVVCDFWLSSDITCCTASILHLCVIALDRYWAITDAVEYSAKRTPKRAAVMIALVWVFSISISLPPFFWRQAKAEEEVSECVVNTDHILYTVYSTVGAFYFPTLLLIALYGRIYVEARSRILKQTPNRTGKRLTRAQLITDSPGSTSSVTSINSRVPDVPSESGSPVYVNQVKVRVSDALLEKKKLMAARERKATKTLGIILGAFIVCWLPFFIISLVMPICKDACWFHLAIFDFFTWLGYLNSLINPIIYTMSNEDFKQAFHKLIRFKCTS
Chain of 5-hydroxytryptamine receptor 5A (P47898 whole entry): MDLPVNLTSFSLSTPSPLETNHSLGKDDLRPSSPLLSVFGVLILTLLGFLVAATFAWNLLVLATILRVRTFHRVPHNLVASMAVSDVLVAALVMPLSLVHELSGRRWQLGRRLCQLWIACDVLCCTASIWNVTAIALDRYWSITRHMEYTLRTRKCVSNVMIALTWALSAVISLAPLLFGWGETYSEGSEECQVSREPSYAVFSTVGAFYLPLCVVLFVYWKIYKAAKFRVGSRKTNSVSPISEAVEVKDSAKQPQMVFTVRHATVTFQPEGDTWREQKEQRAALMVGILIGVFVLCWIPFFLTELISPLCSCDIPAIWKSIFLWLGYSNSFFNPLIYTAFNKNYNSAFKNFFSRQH
Chain of Histamine H3 receptor (Q9Y5N1 whole entry): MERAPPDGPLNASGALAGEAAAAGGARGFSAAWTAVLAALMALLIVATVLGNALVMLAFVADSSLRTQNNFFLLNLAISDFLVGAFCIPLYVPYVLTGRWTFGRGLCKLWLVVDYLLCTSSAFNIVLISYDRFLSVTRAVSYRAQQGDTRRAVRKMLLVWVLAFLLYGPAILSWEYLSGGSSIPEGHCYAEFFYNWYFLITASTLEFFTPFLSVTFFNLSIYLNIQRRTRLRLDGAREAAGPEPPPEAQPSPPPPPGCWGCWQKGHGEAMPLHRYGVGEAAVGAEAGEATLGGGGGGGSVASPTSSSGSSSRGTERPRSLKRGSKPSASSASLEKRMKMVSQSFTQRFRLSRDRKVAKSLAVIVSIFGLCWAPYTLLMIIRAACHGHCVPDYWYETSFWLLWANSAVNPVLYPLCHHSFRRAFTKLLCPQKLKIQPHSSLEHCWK
Chain of 5-hydroxytryptamine receptor 1A (P08908 whole entry): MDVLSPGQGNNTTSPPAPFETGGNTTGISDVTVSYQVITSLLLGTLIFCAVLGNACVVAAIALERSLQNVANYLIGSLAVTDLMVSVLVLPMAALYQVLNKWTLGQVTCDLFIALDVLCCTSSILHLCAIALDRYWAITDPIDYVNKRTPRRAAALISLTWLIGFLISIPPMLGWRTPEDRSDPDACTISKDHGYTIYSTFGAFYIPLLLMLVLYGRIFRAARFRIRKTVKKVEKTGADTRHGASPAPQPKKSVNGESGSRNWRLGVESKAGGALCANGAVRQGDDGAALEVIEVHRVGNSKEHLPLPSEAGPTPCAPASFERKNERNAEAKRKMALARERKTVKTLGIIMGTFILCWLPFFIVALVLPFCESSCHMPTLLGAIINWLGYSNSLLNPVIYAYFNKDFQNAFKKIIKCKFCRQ
Chain of Histamine H4 receptor (Q9H3N8 whole entry): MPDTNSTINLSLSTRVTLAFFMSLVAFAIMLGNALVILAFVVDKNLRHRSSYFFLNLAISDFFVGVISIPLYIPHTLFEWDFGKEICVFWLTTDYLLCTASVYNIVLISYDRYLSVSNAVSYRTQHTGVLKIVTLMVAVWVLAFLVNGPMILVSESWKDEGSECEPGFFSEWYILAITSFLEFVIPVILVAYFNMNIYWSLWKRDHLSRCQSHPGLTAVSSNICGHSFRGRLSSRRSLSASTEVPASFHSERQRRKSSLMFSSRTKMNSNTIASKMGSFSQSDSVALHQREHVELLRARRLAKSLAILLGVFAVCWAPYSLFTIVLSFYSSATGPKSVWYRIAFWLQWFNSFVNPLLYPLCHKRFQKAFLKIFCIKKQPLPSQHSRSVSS
Chain of Muscarinic acetylcholine receptor M4 (P08173 whole entry): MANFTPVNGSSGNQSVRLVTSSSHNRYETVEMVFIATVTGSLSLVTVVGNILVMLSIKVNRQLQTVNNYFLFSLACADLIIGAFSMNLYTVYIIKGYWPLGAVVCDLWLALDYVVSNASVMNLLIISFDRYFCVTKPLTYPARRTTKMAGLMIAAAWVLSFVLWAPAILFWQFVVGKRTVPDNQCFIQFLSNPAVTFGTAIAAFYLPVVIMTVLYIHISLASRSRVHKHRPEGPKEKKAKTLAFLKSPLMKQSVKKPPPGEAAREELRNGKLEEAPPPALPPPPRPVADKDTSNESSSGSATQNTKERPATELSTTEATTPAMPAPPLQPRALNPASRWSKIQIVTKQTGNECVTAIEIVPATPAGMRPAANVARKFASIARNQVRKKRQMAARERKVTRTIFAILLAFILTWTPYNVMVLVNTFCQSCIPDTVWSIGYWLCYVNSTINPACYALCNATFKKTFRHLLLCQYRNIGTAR
Chain of Muscarinic acetylcholine receptor M5 (P08912 whole entry): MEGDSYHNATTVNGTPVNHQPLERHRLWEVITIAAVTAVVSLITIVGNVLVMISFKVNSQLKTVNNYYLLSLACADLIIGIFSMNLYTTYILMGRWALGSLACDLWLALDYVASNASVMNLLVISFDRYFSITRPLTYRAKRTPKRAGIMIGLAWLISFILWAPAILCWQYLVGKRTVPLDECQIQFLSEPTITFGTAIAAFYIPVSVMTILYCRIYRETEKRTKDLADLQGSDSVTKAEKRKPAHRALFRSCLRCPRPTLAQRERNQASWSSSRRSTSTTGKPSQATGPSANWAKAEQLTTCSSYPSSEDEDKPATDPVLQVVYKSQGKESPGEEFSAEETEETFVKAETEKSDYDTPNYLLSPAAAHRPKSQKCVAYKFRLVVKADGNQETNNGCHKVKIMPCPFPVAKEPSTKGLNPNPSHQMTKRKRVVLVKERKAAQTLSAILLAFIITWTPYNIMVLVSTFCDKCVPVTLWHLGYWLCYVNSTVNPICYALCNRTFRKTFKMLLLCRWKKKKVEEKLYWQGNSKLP
Chain of Sigma intracellular receptor 2 (Q5BJF2 whole entry): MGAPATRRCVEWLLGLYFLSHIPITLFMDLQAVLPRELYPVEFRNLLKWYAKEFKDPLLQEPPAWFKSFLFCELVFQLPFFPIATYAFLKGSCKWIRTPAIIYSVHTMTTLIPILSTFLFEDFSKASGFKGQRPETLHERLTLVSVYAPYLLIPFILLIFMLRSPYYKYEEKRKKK

With `CNCCCN1c2ccccc2CCc2ccccc21` the Activity (Mus musculus) was “Active”.
With `Cc1nccc2c1C(C)(C)Nc1cc(Br)ccc1-2` the Ki [1] was 0.56 µM, the Ki [2] was greater than 10 µM and the Ki [3] was greater than 10 µM. For the same compound, the Ki (D(1B) dopamine receptor) was greater than 10 µM, the Ki (D(4) dopamine receptor) was greater than 10 µM and the Ki [4] was greater than 10 µM. It also gave a Ki (Histamine H3 receptor) greater than 10 µM, a Ki [5] greater than 10 µM and a Ki (D(3) dopamine receptor) greater than 10 µM. For the same compound, the Ki [6] was greater than 10 µM, the Ki [7] was 0.39 µM and the Ki (D(1A) dopamine receptor) was greater than 10 µM. The Ki (Histamine H4 receptor) was greater than 10 µM, the Ki (Histamine H2 receptor) was greater than 10 µM and the Ki [8] was greater than 10 µM. The Ki [9] was greater than 10 µM, the Ki [10] was greater than 10 µM and the Activity (Mus musculus) was “Active”. For the same compound, the Ki [11] was greater than 10 µM, the Ki [12] was greater than 10 µM and the Ki [13] was greater than 10 µM. It also gave a Ki [14] greater than 10 µM, a Ki [15] greater than 10 µM and a Ki (Histamine H1 receptor) greater than 10 µM. It also gave a Ki (D(2) dopamine receptor) greater than 10 µM, a Ki [16] greater than 10 µM and a Ki [17] greater than 10 µM. For the same compound, the Ki [18] was greater than 10 µM, the Activity [19] was “Non-Toxic” and the Ki [20] was greater than 10 µM. For the same compound, the Ki [21] was greater than 10 µM, the Ki (Mu-type opioid receptor) was greater than 10 µM and the Ki [22] was greater than 10 µM. It also gave a Ki [23] greater than 10 µM, a Ki [24] greater than 10 µM and a Ki [25] greater than 10 µM. It also gave a Ki [26] greater than 10 µM, a Ki [27] greater than 10 µM and a Ki [28] greater than 10 µM. The Ki [29] was greater than 10 µM, the Ki [30] was greater than 10 µM and the Ki [31] was greater than 10 µM.
